# Assay results from ChEMBL document CHEMBL2424622, “Development of amino-pyrimidine inhibitors of c-Jun N-terminal kinase (JNK): kinase profiling guided optimization of a 1,2,3-benzotriazole lead” (Bioorg Med Chem Lett, 2013).
# What was measured:
# [1] = target: Tyrosine-protein kinase receptor UFO (Homo sapiens) (UniProt P30530); assay: Competitive binding affinity to AXL (unknown origin) at 10 uM in presence of ATP relative to control
# [2] = target: T1, Activin receptor type-1B (Homo sapiens) (UniProt P36896); assay: Competitive binding affinity to ACVR1B (unknown origin) at 10 uM in presence of ATP relative to control
# T1 sequence (whole entry): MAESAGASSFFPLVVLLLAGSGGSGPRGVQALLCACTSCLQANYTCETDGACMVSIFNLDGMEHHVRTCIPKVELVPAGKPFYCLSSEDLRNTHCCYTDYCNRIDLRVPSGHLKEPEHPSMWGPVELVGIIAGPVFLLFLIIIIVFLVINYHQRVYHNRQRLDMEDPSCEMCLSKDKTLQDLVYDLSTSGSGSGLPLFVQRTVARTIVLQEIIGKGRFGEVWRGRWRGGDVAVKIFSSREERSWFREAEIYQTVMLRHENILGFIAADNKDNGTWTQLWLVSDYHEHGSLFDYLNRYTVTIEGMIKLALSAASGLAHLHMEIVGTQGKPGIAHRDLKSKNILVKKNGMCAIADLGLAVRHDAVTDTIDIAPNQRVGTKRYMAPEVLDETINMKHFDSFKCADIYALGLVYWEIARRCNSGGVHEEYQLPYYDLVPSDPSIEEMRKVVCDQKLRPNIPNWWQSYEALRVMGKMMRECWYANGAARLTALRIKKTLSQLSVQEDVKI
# [3] = target: Hepatocyte growth factor receptor (Homo sapiens) (UniProt P08581); assay: Competitive binding affinity to MET (unknown origin) at 10 uM in presence of ATP relative to control
# [4] = target: Macrophage colony-stimulating factor 1 receptor (Homo sapiens) (UniProt P07333); assay: Competitive binding affinity to CSF1R (unknown origin) at 10 uM in presence of ATP relative to control
# Outline: (§1)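 In vitro ATP-site competition binding assay across a diverse panel of 128 kinases, with each compound tested at a single concentration. Kinase binding is expressed relative to control.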
# [5] = target: Mitogen-activated protein kinase kinase kinase kinase 4 (Homo sapiens) (UniProt O95819); assay: Competitive binding affinity to MAP4K4 (unknown origin) at 10 uM in presence of ATP relative to control
# [6] = target: T2, cAMP-dependent protein kinase catalytic subunit PRKX (Homo sapiens) (UniProt P51817); assay: Competitive binding affinity to PRKX (unknown origin) at 10 uM in presence of ATP relative to control
# T2 sequence (whole entry): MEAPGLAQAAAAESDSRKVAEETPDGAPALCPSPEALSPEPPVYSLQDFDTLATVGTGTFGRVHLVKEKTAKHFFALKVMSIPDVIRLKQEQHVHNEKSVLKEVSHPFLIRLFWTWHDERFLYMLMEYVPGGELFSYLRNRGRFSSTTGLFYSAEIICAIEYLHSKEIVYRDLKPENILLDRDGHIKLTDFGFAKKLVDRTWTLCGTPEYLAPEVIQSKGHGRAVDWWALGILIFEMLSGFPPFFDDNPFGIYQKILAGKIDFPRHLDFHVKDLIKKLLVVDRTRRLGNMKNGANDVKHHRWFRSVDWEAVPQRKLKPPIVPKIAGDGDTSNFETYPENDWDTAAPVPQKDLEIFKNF
# [7] = target: Cyclin-dependent kinase 8 (Homo sapiens) (UniProt P49336); assay: Competitive binding affinity to CDK8 (unknown origin) at 10 uM in presence of ATP relative to control
# [8] = target: T3, Phosphatidylinositol 5-phosphate 4-kinase type-2 beta (Homo sapiens) (UniProt P78356); assay: Competitive binding affinity to PIP5K2B (unknown origin) at 10 uM in presence of ATP relative to control
# T3 sequence (whole entry): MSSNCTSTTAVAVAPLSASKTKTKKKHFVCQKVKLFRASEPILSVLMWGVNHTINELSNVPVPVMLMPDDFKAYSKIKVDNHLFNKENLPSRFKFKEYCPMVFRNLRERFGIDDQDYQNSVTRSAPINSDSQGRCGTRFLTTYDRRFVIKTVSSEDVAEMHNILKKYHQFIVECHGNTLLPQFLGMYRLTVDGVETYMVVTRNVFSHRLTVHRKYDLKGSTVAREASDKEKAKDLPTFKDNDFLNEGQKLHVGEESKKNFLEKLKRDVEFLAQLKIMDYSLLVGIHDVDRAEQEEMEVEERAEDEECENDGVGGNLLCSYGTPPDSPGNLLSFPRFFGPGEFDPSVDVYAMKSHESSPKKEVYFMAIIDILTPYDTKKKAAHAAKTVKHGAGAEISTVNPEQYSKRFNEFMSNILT
# [9] = target: T4, Atypical kinase COQ8B, mitochondrial (Homo sapiens) (UniProt Q96D53); assay: Competitive binding affinity to ADCK4 (unknown origin) at 10 uM in presence of ATP relative to control
# T4 sequence (whole entry): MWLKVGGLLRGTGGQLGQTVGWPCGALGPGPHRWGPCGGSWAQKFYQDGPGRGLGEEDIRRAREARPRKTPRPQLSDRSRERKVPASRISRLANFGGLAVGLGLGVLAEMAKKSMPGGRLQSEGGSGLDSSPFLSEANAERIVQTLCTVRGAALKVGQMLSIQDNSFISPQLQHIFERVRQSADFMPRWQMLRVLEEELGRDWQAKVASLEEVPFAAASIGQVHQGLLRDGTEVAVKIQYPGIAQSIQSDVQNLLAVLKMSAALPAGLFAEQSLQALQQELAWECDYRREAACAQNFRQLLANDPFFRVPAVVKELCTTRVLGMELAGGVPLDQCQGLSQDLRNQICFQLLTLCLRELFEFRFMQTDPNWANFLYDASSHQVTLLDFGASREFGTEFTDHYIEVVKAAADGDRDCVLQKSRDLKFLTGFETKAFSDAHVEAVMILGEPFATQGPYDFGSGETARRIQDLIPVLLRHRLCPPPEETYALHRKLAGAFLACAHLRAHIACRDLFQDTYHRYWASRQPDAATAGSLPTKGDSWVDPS
# [10] = target: Casein kinase II subunit alpha' (Homo sapiens) (UniProt P19784); assay: Competitive binding affinity to CSNK2A2 (unknown origin) at 10 uM in presence of ATP relative to control; outline: as §1
# [11] = target: Cyclin-dependent kinase 2/cyclin E1 (Homo sapiens, UniProt P24941); assay: Inhibition of human recombinant CDK2/GST-tagged cyclin E expressed in baculovirus infected insect cells assessed as inhibition of 6XHis-tagged retinoblastoma protein (386 to 928) phosphorylation after 30 mins by scintillation counting analysis in presence of [gamma-33P]-ATP
# Outline: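 CDK2 activity was measured as phosphorylation of a 6-histidine-tagged truncated retinoblastoma protein (amino acids 386–928) using [γ-33P]ATP.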
Compound,inhibition [1],inhibition [2],inhibition [3],inhibition [4],inhibition [5],inhibition [6],inhibition [7],inhibition [8],inhibition [9],inhibition [10],IC50 [11]
O[C@H]1CC[C@H](Nc2nccc(-n3ccc4ccccc43)n2)CC1,< 50%,< 50%,93%,< 50%,< 50%,< 50%,< 50%,< 50%,76%,< 50%,
N[C@H]1CC[C@H](Nc2nccc(-n3nnc4ccccc43)n2)CC1,,,,,,,,,,,0.36 µM
O[C@H]1CC[C@H](Nc2nccc(-c3n[nH]c4ccccc34)n2)CC1,100%,< 50%,98%,97%,95%,< 50%,,,74%,98%,

# The remaining lines, values ahead:
inhibition [1],inhibition [2],inhibition [3],inhibition [4],inhibition [5],inhibition [6],inhibition [7],inhibition [8],inhibition [9],inhibition [10],IC50 [11],Compound
93%,< 50%,96%,74%,64%,< 50%,< 50%,92%,79%,86%,,O[C@H]1CC[C@H](Nc2nccc(-n3ncc4ccccc43)n2)CC1
< 50%,< 50%,97%,< 50%,< 50%,< 50%,82%,74%,70%,< 50%,0.43 µM,O[C@H]1CC[C@H](Nc2nccc(-n3nnc4ccccc43)n2)CC1
,,,,,,,,> 85%,,,CS(=O)(=O)CCCOc1cccc2c1ccn2-c1ccnc(N[C@H]2CC[C@H](C(=O)N3CCC(O)CC3)CC2)n1
,,,,,,,,,,2 µM,O=C([C@H]1CC[C@H](Nc2nccc(-n3nnc4ccccc43)n2)CC1)N1CCOCC1
